Where “and” joins values, the source holds several entries; their conditions need not be identical. Equal entries are not always repeated.
Columns and labels:
[1] = biological target: T1, Polyunsaturated fatty acid 5-lipoxygenase (Rattus norvegicus) (UniProt P12527); test: In vitro inhibitory activity against Lipoxygenase in rat neutrophils at a dose of 50 uM
T1 sequence (whole entry): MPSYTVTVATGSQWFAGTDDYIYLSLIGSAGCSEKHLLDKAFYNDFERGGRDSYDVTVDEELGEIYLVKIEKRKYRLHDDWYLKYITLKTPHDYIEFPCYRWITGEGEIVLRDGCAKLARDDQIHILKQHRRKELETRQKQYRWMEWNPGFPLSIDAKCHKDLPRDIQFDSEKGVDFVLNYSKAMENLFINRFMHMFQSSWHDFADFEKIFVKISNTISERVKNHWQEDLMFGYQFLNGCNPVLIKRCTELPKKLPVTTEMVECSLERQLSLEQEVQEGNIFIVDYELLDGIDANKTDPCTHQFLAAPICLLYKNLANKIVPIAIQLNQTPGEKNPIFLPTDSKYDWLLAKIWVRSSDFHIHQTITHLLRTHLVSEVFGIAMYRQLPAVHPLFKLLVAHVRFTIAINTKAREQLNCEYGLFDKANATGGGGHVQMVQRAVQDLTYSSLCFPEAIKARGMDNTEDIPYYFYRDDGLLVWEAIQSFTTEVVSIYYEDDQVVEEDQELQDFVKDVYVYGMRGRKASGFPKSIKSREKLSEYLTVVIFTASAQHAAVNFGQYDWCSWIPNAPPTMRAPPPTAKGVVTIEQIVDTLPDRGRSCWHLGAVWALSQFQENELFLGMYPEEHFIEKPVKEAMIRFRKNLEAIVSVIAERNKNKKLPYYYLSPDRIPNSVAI
How it was run: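 Neutrophils come from the 4 h pleural exudate of male Wistar-Lewis rats given iv BSA plus intrapleural rabbit anti-BSA IgG. Cells are washed, red cells lysed with NH4Cl, and resuspended at about 5×10^6 cells/0.1 mL in Tris pH 7.4 with NaCl and 1 mM CaCl2. Cells are preincubated with compound 4 min at room temperature.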

[2] = biological target: Cyclooxygenase (Rattus norvegicus) (UniProt P35355+Q63921); test: In vitro inhibitory activity against Prostaglandin G/H synthase in rat neutrophils at a dose of 50 uM
[3] = organism: Rattus norvegicus; test: Antiinflammatory activity by immune response to collagen II antigen in rats antibody titer was determined by passive hemagglutinination; assay type: functional
How it was run: (§1)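 In rats with bovine type II collagen/incomplete Freund's adjuvant arthritis, the antibody response to collagen II was titred by passive hemagglutination. The delayed-type hypersensitivity component, ear thickness 24 h after intrapinna antigen, was read at day 21.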

[4] = organism: Rattus norvegicus; test: Delayed Type hypersensitivity (DTH) is measured by increase in ear thickness 24 hours after antigen injection into pinna; assay type: functional
[5] = test system: Rattus norvegicus; test: Antiinflammatory activity against collagen II arthritis in rats, activity % inhibition in noninjected paw edema; assay type: functional; design: concentration or dose not given beside the values
How it was run: (§2)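 Rats immunised with bovine articular-cartilage type II collagen (dissolved in 0.01 M AcOH for 24 h at 4 °C, dialysed against saline) mixed in equal volume with incomplete Freund's adjuvant. Paws were examined weekly for 7 weeks. An animal counted as arthritic at Δ paw volume ≥8.0 (injected paw) or ≥4.0 (noninjected paw). Bone lesions were scored on lateral-projection foot radiographs. 16 rats/group.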

[6] = test system: Rattus norvegicus; test: Antiinflammatory activity against collagen II arthritis in rats, activity% inhibition in injected paw edema; assay type: functional; design: concentration or dose not given beside the values; how it was run: as §2
[7] = test system: Rattus norvegicus; test: Tested in vivo for antiinflammatory activity against chronic adjuvant arthritic rat by prophylactic inhibition 2 degree paw after peroral administration of 9 mg/kg of dose; assay type: functional; conditions: route oral
How it was run: (§3)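 Prophylactic regimen, rats. Adjuvant is heat-killed Mycobacterium tuberculosis ground to a fine powder in paraffin oil (6 mg/mL); 0.1 mL is injected into the left hind paw. Oral drug is given 1 h before adjuvant challenge, then for 21 consecutive days; controls receive methyl cellulose. Left (1°) and right (2°) hind paw volumes are measured by plethysmograph.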

[8] = test system: Rattus norvegicus; test: Compound was tested in vivo for antiinflammatory activity against chronic adjuvant arthritic rat by therapeutic inhibition 1 degree paw after peroral administration of 9 mg/kg of dose; assay type: functional; conditions: route oral
[9] = test system: Rattus norvegicus; test: Tested in vivo for antiinflammatory activity against chronic adjuvant arthritic rat by prophylactic inhibition 1 degree paw after peroral administration of 9 mg/kg of dose; assay type: functional; conditions: route oral; how it was run: as §3
[10] = test system: Rattus norvegicus; test: Compound was tested in vivo for antiinflammatory activity against chronic adjuvant arthritic rat by prophylactic inhibition 2 degree paw after peroral administration of 18 mg/kg of dose; assay type: functional; conditions: route oral
How it was run: (§4)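 Prophylactic adjuvant arthritis: heat-killed Mycobacterium tuberculosis powder in paraffin oil (6 mg/mL), 0.1 mL injected into the left hind paw. Drug given orally 1 h before adjuvant, then for 21 consecutive days; controls received methyl cellulose. Left (1°) and right (2°) hind paw volumes were measured by plethysmograph.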

[11] = test system: Rattus norvegicus; test: Compound was tested in vivo for antiinflammatory activity against chronic adjuvant arthritic rat by prophylactic inhibition 2 degree paw after peroral administration of 36 mg/kg of dose; assay type: functional
[12] = test system: Rattus norvegicus; test: Compound was tested in vivo for antiinflammatory activity against chronic adjuvant arthritic rat by prophylactic inhibition 1 degree paw after peroral administration of 18 mg/kg of dose; assay type: functional; how it was run: as §4
[13] = test system: Rattus norvegicus; test: Compound was tested in vivo for antiinflammatory activity against chronic adjuvant arthritic rat by prophylactic inhibition 1 degree paw after peroral administration of 36 mg/kg of dose; assay type: functional
[14] = test system: Rattus norvegicus; test: In vivo antiinflammatory activity against rats by RPAR(reverse passive Arthus reaction) synovitis method; assay type: functional; design: concentration or dose not given beside the values
How it was run: (§5)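 Lewis rats, oral drug or placebo 1 h before iv BSA (2.28 mg in saline), then intraarticular rabbit anti-BSA (0.54 mg) into one knee and saline into the other, under light anesthesia. Second oral dose at 3 h; the total of both doses is the calculated dose. About 17 h after induction, subpatellar tissue with synovium is excised and weighed. Response is antibody-minus-saline knee weight, tested by analysis of variance.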

[15] = test system: Rattus norvegicus; test: Compound was tested in vivo for antiinflammatory activity against chronic adjuvant arthritic rat by therapeutic inhibition 2 degree paw after peroral administration of 9 mg/kg of dose; assay type: functional; conditions: route oral
[16] = test system: Rattus norvegicus; test: Compound was tested in vivo against chronic adjuvant arthritic rat by prophylactic inhibition 2 degree paw. Relative potency with respect to (8-Benzyl-5-hydroxy-1,3-dimethyl-6-propyl-1H,8H-1,3,4b,8,9-pentaaza-fluorene-2,4,7-trione); assay type: functional
[17] = test system: Rattus norvegicus; test: Compound was tested in vivo for antiinflammatory activity against chronic adjuvant arthritic rat by therapeutic inhibition 2 degree paw. Relative potency with respect to (8-Benzyl-5-hydroxy-1,3-dimethyl-6-propyl-1H,8H-1,3,4b,8,9-pentaaza-fluorene-2; assay type: functional
[18] = organism: Rattus norvegicus; test: Antiinflammatory activity on the development of collagen II arthritis in rats, measured based on animals positive for arthritis by the presence of bone lesions; assay type: functional; how it was run: as §2
[19] = test system: Rattus norvegicus; test: Antiinflammatory activity on the development of collagen II arthritis in rats, measured based on animals positive for arthritis by the presence of paw edema; assay type: functional; how it was run: as §2
[20] = test system: Rattus norvegicus; test: Compound was tested in vivo for antiinflammatory activity against chronic adjuvant arthritic rat by therapeutic inhibition 2 degree paw after peroral administration of 36 mg/kg of dose; conditions: route oral
[21] = test system: Rattus norvegicus; test: Compound was tested in vivo for antiinflammatory activity against chronic adjuvant arthritic rat by therapeutic inhibition 1 degree paw after peroral administration of 36 mg/kg of dose; conditions: route oral
[22] = organism: Rattus norvegicus; test: Compound was tested for antiinflammatory activity by immune response to collagen II antigen in rats, antibody titer was determined by passive hemagglutinination; assay type: functional; how it was run: as §1
[23] = organism: Rattus norvegicus; test: Compound was tested for antiinflammatory activity against collagen II arthritis in rats,; assay type: functional; how it was run: as §2
[24] = organism: Rattus norvegicus; test: compound was tested for antiinflammatory activity against collagen II arthritis in rats,; assay type: functional
How it was run: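 Arthritis induced in rats by injection of bovine articular cartilage type II collagen (dissolved in 0.01 M AcOH, dialysed against saline) mixed 1:1 with incomplete Freund's adjuvant. Paw inflammation checked weekly for 7 weeks. Inhibition = [Δpaw vol(collagen) − Δpaw vol(collagen + drug)]/[Δpaw vol(collagen) − Δpaw vol(ICFA control)] × 100. Bone damage scored by lateral-projection radiography; p ≤ 0.05 by Student's t-test.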

[25] = test system: Rattus norvegicus; test: Compound was tested in vivo for antiinflammatory activity against rats by RPAR(reverse passive Arthus reaction) synovitis method ata dose of 50 mg/kg, po; assay type: functional; how it was run: as §5
[26] = test system: Rattus norvegicus; test: Compound was tested in vivo for antiinflammatory activity against chronic adjuvant arthritic rat by prophylactic inhibition 1 degree paw after peroral administration of 10 mg/kg of dose; assay type: functional; conditions: route oral; how it was run: as §4
[27] = test system: Rattus norvegicus; test: Compound was tested in vivo for antiinflammatory activity against chronic adjuvant arthritic rat by prophylactic inhibition 2 degree paw after peroral administration of 10 mg/kg of dose; assay type: functional; conditions: route oral; how it was run: as §4

Q: CCCc1c(O)n(Cc2ccccc2)c2nc3c(c(=O)n(C)c(=O)n3C)n2c1=O was tested. Which inhibition [1] did it give?
A: 0% and 5%

Q: And the inhibition [2]?
A: 43%

Q: And the Antibody titer [3]?
A: 9.2

Q: And the DTH [4]?
A: 0.0464 mm

Q: And the Inhibition [5]?
A: 37.5%

Q: And the Inhibition [6]?
A: 9.6%

Q: And the inhibition in vivo at 9 mg/kg [7]?
A: 38%

Q: And the inhibition in vivo at 9 mg/kg [8]?
A: 17%

Q: What about the inhibition in vivo at 9 mg/kg [9] of the same molecule?
A: 16%

Q: And the inhibition in vivo at 18 mg/kg [10]?
A: 52%

Q: What about the inhibition in vivo at 36 mg/kg ([11]; po) of the same molecule?
A: 78%

Q: What about the inhibition in vivo at 18 mg/kg ([12]; Rattus norvegicus, po) of the same molecule?
A: 41%

Q: What about the Inhibition ([12]; route oral, 18 mg/kg) of the same molecule?
A: 41%

Q: And the inhibition in vivo at 36 mg/kg ([13]; po)?
A: 59%

Q: And the Inhibition [14]?
A: 33%

Q: What about the inhibition in vivo at 9 mg/kg [15] of the same molecule?
A: 15%

Q: What about the Relative potency [16] of the same molecule?
A: 1

Q: What about the Relative potency [17] of the same molecule?
A: 1

Q: What about the Positive [18] of the same molecule?
A: 26.7%

Q: What about the Positive [19] of the same molecule?
A: 26.7%

Q: What about the Inhibition [20] of the same molecule?
A: 77%

Q: And the Inhibition [21]?
A: 64%

Q: CC(C)(S)[C@@H](N)C(=O)O [PENICILLAMINE] was tested. Which Antibody titer [22] did it give?
A: 10.7

Q: What about the DTH [4] of the same molecule?
A: 0.0538 mm

Q: And the Inhibition [5]?
A: 42.6%

Q: What about the Inhibition [6] of the same molecule?
A: 36%

Q: And the Positive [23]?
A: 31.5%

Q: And the Positive [24]?
A: 31.3%

Q: For Cc1c(O)n(Cc2cccc(F)c2)c2nc3c(c(=O)n(C)c(=O)n3C)n2c1=O, which inhibition in vivo at 50 mg/kg [25] is on record?
A: 0%

Q: For Cn1c(=O)c2c(nc3n(Cc4ccccc4)c(O)c(CC=C4CCCCC4)c(=O)n23)n(C)c1=O, which inhibition [1] is on record?
A: 10% and 9%

Q: And the inhibition [2]?
A: 0%

Q: And the inhibition in vivo at 36 mg/kg ([11]; route oral)?
A: 39%

Q: What about the inhibition in vivo at 36 mg/kg ([13]; route oral) of the same molecule?
A: 6%

Q: And the Inhibition [14]?
A: 7%

Q: Cc1c(O)n(Cc2ccccc2F)c2nc3c(c(=O)n(C)c(=O)n3C)n2c1=O was tested. Which inhibition in vivo at 50 mg/kg [25] did it give?
A: 0%

Q: How did the inhibition [1] turn out when C=CCc1c(O)n(Cc2ccccc2)c2nc3c(c(=O)n(C)c(=O)n3C)n2c1=O was run?
A: 16% and 20%

Q: What about the inhibition [2] of the same molecule?
A: 16%

Q: What about the inhibition in vivo at 10 mg/kg [26] of the same molecule?
A: 16%

Q: And the inhibition in vivo at 10 mg/kg [27]?
A: 16%

Q: And the Inhibition [14]?
A: 29%
